Consider one compound from ChEMBL document CHEMBL1138476 (J Med Chem, 2009).

Active and inactive are the calls of the source. The calls are words filed in the database; no cut-off is given here.

The test system of series [1] is Rattus norvegicus. Nature of the series: Ex vivo receptor occupancy of CRF receptor in rat brain at 10 mg/kg, po by [125I]sauvagine binding and autoradiography relative to control. In kind it is functional. Put shortly:
(§1)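 Rats were given 0.3, 1, 3, 10 or 30 mg/kg po in 0.25% Methocel 60 min before sacrifice. Brains were removed, sectioned and frozen at −80 °C. Ex vivo CRF receptor binding gave occupancy relative to vehicle-treated rats, reported as mean ± SEM.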

For series [2], the system named is Canis familiaris. The experiment in a line: Effect on respiratory function in spontaneously breathing mongrel dog assessed as change in mean arterial pressure at 5 mg/kg after intravenous infusion for 30 mins (RVb= 4.0+/-3.0 %). In kind it is functional, Canis lupus familiaris, Artery.
Series [3] concerns Rattus norvegicus. Nature of the series: Ex vivo receptor occupancy of CRF receptor in rat brain at 1 mg/kg, po by [125I]sauvagine binding and autoradiography relative to control. The series is classed as functional. Put shortly: as §1
For series [4], the system named is Rattus norvegicus. The experiment in a line: Toxicity in rat assessed as total distance traveled at 10 mg/kg, po after 1 hr by spontaneous locomotor test. In kind it is functional. In outline: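 Rat spontaneous locomotor activity test with oral dosing in 0.25% Methocel 1 h before testing, at doses up to 100 mg/kg. Values are mean ± SEM, with N rats per group, compared with the vehicle (zero-dose) group.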

For series [5], the system named is Rattus norvegicus. Nature of the series: Toxicity in rat assessed as time spent on rotarod at 100 mg/kg, po after 1 hr by rotarod test. As to conditions: in vivo. The arrangement: dose 100 mg/kg, route oral. The series is classed as organism-based. In outline: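 Rats (N = 8 per dose) dosed po in 0.25% Methocel 1 h before rotorod testing. Time on rotorod in s, given as mean ± SEM against a vehicle (zero dose) group.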
On the technique in general: The rotarod test checks motor coordination on a turning rod.

Series [6] deals with T1, Substance-K receptor (Homo sapiens) (UniProt P21452).
T1 sequence (whole entry): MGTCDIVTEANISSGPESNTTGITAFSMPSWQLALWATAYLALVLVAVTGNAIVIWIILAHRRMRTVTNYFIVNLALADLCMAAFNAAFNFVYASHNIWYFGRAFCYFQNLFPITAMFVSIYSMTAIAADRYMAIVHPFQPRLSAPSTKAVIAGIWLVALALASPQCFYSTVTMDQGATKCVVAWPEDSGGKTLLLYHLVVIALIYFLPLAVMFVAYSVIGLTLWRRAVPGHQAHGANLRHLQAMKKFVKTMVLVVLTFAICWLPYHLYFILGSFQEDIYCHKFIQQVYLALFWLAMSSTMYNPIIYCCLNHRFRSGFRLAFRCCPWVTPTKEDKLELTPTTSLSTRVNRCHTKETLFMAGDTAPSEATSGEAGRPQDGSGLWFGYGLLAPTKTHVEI
The experiment in a line: Inhibition of ligand binding in neurokinin 2 receptor. The arrangement: scale not given: the % may be the effect or the level left. Put shortly: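 Screened at 10^-7 and 10^-5 M for binding inhibition, then taken to a dose–response on the human neurokinin 2 receptor. IC50 is based on two experiments.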

Series [7] has as its system Rattus norvegicus. The experiment in a line: Toxicity in rat assessed as time spent on rotarod at 3 mg/kg, po after 1 hr by rotarod test. The series is classed as organism-based. The arrangement: dose 3 mg/kg, route oral. As to conditions: in vivo. In outline: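 Rats, n = 8 per dose, dosed po in 0.25% Methocel 1 h before testing, at 0, 1.0, 3.0, 10, 30 and 100 mg/kg. Read-out is time on rotorod (s), mean ± SEM, compared with the vehicle (zero-dose) group.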

A short description of series [8]: Half life in Beagle dog at 1 mg/kg, po by cassette dosing. In kind it is ADME, organism-based, Canis lupus familiaris. The arrangement: dose 1 mg/kg, route oral. As to conditions: in vivo.
Series [9] deals with Rattus norvegicus. The experiment in a line: Ex vivo receptor occupancy of CRF receptor in rat brain at 3 mg/kg, po by [125I]sauvagine binding and autoradiography relative to control. The series is classed as functional. Put shortly:
as §1

Series [10] can be described thus: Lipophilicity log P of the compound. The series is classed as physicochemical. Conditions: octanol/water.
Series [11] relates to Rattus norvegicus. Nature of the series: Anxiolytic activity in rat assessed as increase in time spent on open arm at 18 mg/kg, po by elevated plus-maze test. In kind it is functional, organism-based. The arrangement: dose 18 mg/kg. In outline:
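Rat elevated plus maze: percent of test time spent in the open arms. Oral dosing in 0.25% Methocel 60 min before testing; n = 12 per dose, mean ± SEM. Analysed by ANOVA followed by Fisher's LSD comparisons against vehicle.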

Series [12] in a line: Elimination half life in chimpanzee at 0.5 mg/kg, iv. The arrangement: dose 0.5 mg/kg, route intravenous. As to conditions: in vivo, read-out: beta t1/2 (converted). In kind it is ADME, organism-based, Pan troglodytes. In outline: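 One chimpanzee received 0.5 mg/kg iv over 10 min (0.2 mL/kg) in 10% DMAC, 70% propylene glycol and deionized water. Blood was drawn into EDTA predose and at 6, 15, 30 min and 2, 4, 6, 9, 12, 24, 36, 48, 72 and 96 h.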

Series [13] deals with Canis familiaris. Nature of the series: Effect on respiratory function in spontaneously breathing mongrel dog assessed as change in airway resistance at 5 mg/kg after intravenous infusion for 60 mins (RVb= 17.3+/-15.1 %). In kind it is functional, Canis lupus familiaris.
For series [14], the system named is Canis familiaris. The experiment in a line: Effect on respiratory function in spontaneously breathing mongrel dog assessed as change in airway resistance at 5 mg/kg after intravenous infusion for 6 mins (RVb= 3.9+/-4.7 %). The series is classed as functional, Canis lupus familiaris.
Series [15] can be described thus: Plasma concentration in dog at 0.3 mg/kg after intravenous infusion for 30 mins. In kind it is ADME, organism-based, Canis lupus familiaris. The arrangement: dose 0.3 mg/kg, route intravenous.
In series [16] the test system is Rattus norvegicus. The experiment in a line: Ex vivo receptor occupancy of CRF receptor in rat brain at 0.3 mg/kg, po by [125I]sauvagine binding and autoradiography relative to control. In kind it is functional. In outline: as §1
The nature of series [17]: AUC (0 to infinity) in chimpanzee at 1 mg/kg, po. The series is classed as ADME, organism-based, Pan troglodytes. The arrangement: time infinity, dose 1 mg/kg, route oral. As to conditions: plasma. In outline:
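Chimpanzee PK. Oral: 1 mg/kg in two alert animals, given as a 1 mg/mL suspension in 50–50 (v/v) 0.5% methylcellulose/Tang orange juice with 1% Tween-80. IV: 0.5 mg/kg in one animal in 10% DMAC, 70% propylene glycol and deionized water, infused over 10 min (0.2 mL/kg). EDTA blood was taken predose and at 2–96 h; iv sampling added 6, 15 and 30 min.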

Series [18] relates to Rattus norvegicus. Nature of the series: Effect on acute renal function in rat assessed as change in urine chloride level per 100 gm body weight at 30 mg/kg, po (RVb= 95.3+/-11.6 mg/dl). The series is classed as functional.
Series [19] concerns the target T2, Corticotropin-releasing factor receptor 1 (Rattus norvegicus, UniProt P35353).
T2 sequence (P35353 whole entry): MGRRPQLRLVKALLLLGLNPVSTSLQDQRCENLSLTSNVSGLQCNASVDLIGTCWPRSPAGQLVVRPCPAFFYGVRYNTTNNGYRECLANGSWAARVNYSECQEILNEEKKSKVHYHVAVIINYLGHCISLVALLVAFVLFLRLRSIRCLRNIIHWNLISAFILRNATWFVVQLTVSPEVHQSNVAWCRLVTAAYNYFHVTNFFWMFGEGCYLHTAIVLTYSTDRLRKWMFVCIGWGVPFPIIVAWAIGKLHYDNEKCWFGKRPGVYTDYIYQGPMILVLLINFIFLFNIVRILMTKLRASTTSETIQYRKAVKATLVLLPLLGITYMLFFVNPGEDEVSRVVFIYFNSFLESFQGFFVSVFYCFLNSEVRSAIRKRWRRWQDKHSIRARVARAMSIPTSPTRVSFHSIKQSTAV
The experiment in a line: Antagonist activity at CRF1 receptor in rat pituitary cells assessed as inhibition of CRF-mediated ACTH production. The series is classed as functional, cell-based, Pituitary gland cell.

Series [20] concerns Rattus norvegicus. The experiment in a line: Effect on acute renal function in rat assessed as change in glucose level in urine per 100 gm body weight at 30 mg/kg, po (RVb= 9.9+/-1.9 mg/dl). The series is classed as functional.
In series [21] the test system is Rattus norvegicus. Nature of the series: Effect on acute renal function in rat assessed as change in urine volume per 100 gm body weight at 30 mg/kg, po (RVb= 1.7+/-0.2 ml/100g). In kind it is functional.

For orientation: logP means a log measure of how a compound divides between an organic and an aqueous phase. One may read the AUC(0-inf) as total exposure, with the tail of the curve extrapolated. One may read the IC50 as the midpoint of a concentration-inhibition curve. On to `CC[C@@H](C)Nc1nc(C)nc2c(-c3ccc(OC)nc3C)c(C)nn12` [PEXACERFONT], for which the Activity in the series on Rattus norvegicus [1] amounted to 69%; in the series on Canis familiaris [2], 6.2%; in the series with Rattus norvegicus [3] it was 26%; with Rattus norvegicus [4] it was 3695 cm; in [6] it was 80%; with Rattus norvegicus [9], 59%. Also, the Activity is -23.6% in the series with Canis familiaris [13]; 15.3% in the series with Canis familiaris [14]; 37% in the series on Rattus norvegicus [16]; 80 mmol/L in the series with Rattus norvegicus [18]; 4.4 mg/dL with Rattus norvegicus [20]; 3 mL/100 g in the series with Rattus norvegicus [21]. Besides, the Time amounted to 121 s in the series on Rattus norvegicus [5] and 162 s with Rattus norvegicus [7]. Also, the half-life in [8] was 10.7 h; in series [12] it was 30 h. Further, in series [10], the lipophilicity (logP) turned out to be 4.32. In the series with Rattus norvegicus [11], the outcome was Active. Further, the concentration at 0.5 h in series [15] came out at 150 nM. Moreover, the area under the curve AUC(0-inf) in series [17] was 11.7 µM·h. In addition, the half-inhibitory concentration (IC50) in [19] was determined as 129 nM.
